Measurements from article PMC4832855 (Cancer Science, 2016).

Key:
[1] = tested on: phosphorylation of Erk in HT‐29/GFP cells; assay: In vitro signal transduction assay; assay type: cell-based, human; conditions: up to 30 nmol/L
How it was run: (§1)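 HT-29/GFP colon cancer cells in culture exposed to test compound, then stimulated with human IGF-1 or human insulin; receptor tyrosine phosphorylation and downstream signalling assessed across a concentration series.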

IGF‐1R = IGF‐1R (Homo sapiens, UniProt P08069); assay: Kinase inhibition profiling at 100 nmol/L; assay type: biochemical; conditions: read-out: Inhibition at 100 nmol/L
Sequence of IGF‐1R (P08069 31-1367): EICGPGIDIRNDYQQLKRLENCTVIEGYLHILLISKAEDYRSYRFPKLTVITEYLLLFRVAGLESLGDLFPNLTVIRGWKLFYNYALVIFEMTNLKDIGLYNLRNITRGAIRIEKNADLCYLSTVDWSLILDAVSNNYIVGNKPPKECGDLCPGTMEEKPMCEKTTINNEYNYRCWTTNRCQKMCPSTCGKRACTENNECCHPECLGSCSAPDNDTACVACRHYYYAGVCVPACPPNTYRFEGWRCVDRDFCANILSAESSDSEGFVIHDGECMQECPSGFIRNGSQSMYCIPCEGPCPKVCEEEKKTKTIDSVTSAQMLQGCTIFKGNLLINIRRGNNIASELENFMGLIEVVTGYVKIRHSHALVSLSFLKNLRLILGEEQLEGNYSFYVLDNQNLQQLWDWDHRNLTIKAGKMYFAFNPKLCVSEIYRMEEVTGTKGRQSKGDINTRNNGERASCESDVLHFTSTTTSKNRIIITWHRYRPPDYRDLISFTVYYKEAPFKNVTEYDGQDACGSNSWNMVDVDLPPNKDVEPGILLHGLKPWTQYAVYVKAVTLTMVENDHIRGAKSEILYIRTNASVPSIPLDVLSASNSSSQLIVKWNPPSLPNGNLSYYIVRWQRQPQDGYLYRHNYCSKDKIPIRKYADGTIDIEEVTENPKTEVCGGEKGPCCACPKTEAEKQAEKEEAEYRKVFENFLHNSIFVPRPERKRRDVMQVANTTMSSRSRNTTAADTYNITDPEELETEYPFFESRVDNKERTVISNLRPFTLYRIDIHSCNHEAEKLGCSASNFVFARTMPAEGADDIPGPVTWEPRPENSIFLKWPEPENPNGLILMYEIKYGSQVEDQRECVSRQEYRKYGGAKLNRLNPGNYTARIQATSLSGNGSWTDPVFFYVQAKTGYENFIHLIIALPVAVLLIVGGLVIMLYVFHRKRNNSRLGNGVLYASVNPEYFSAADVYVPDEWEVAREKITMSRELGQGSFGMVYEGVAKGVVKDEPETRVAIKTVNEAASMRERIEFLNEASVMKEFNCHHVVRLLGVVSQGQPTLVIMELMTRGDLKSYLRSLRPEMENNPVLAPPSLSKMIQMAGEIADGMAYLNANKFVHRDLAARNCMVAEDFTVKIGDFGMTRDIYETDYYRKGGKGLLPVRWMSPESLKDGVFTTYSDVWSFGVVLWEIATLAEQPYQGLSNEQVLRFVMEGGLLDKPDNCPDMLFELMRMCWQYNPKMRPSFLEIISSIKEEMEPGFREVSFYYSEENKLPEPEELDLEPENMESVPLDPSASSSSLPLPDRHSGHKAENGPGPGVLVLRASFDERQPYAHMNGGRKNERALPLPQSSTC

[2] = tested on: human multiple myeloma cell lines (KMS‐12‐BM, LP‐1, NCI‐H929); assay: Anti-proliferative activity; assay type: cell-based; conditions: 72 h
[3] = tested on: phosphorylation of AKT in HT‐29/GFP cells; assay: In vitro signal transduction assay; assay type: cell-based, human; conditions: same concentration ranges (up to 30 nmol/L)
How it was run: as §1

[4] = target: fms‐like tyrosine kinase‐1 (Homo sapiens, UniProt P17948); assay: Kinase inhibition profiling at 100 nmol/L; assay type: biochemical; conditions: read-out: Inhibition at 100 nmol/L
Sequence of fms‐like tyrosine kinase‐1 (P17948 27-1338): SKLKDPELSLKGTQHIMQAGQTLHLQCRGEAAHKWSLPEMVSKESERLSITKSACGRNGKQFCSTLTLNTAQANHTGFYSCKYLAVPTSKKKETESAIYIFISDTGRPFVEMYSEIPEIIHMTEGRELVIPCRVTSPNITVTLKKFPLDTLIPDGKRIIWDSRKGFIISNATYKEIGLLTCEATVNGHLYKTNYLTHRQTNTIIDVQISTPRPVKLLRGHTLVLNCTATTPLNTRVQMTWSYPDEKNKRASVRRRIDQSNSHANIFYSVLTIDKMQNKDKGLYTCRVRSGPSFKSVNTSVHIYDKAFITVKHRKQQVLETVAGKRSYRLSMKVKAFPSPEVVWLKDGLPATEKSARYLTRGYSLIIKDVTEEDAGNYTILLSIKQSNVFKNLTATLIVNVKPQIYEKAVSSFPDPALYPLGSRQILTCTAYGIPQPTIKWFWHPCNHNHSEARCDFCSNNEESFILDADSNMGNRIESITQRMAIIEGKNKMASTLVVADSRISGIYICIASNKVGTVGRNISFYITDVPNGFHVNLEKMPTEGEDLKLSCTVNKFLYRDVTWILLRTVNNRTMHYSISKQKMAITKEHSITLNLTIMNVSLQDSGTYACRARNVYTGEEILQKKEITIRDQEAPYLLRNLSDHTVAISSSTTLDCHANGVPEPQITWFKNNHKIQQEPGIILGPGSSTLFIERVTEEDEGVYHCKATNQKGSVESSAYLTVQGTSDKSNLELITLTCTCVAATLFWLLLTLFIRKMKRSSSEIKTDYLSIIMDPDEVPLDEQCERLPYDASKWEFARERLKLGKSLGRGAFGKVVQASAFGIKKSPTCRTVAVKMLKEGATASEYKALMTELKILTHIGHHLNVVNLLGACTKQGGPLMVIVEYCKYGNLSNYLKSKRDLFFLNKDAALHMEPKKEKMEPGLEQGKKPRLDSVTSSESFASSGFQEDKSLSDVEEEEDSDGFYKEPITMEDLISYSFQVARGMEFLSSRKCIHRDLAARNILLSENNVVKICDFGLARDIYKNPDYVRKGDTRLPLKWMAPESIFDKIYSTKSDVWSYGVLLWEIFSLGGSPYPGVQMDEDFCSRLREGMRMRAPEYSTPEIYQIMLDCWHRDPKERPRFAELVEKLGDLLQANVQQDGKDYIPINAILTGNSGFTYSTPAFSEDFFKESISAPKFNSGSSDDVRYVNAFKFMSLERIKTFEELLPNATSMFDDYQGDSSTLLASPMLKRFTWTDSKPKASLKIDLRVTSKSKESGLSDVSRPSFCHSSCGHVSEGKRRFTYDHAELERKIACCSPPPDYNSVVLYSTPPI

[5] = tested on: non‐human primate, rodent; conditions: ref Kyowa Hakko Kirin Co., Tokyo, unpublished data; cited from earlier work
[6] = ref Kyowa Hakko Kirin Co., Ltd, Tokyo, unpublished data; cited from earlier work
[7] = tested on: patients with advanced solid tumors; assay: Phase I first-in-human study: pharmacodynamics; assay type: in vivo
How it was run: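 Open-label 3+3 dose-escalation/de-escalation study. After a 1-week observation period, the test compound was given orally once daily, continuously, after an overnight fast. On pharmacodynamic sampling days, fasting continued until 2 h post-dose. Plasma glucose and insulin were sampled between days 1 and 29, at pre-dose and at 1, 2 and 24 h post-dose. Only the fasting time points were evaluable.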

TrkA = TrkA (Homo sapiens, UniProt P04629); assay: Kinase inhibition profiling at 100 nmol/L; assay type: biochemical
Sequence of TrkA (P04629 33-796): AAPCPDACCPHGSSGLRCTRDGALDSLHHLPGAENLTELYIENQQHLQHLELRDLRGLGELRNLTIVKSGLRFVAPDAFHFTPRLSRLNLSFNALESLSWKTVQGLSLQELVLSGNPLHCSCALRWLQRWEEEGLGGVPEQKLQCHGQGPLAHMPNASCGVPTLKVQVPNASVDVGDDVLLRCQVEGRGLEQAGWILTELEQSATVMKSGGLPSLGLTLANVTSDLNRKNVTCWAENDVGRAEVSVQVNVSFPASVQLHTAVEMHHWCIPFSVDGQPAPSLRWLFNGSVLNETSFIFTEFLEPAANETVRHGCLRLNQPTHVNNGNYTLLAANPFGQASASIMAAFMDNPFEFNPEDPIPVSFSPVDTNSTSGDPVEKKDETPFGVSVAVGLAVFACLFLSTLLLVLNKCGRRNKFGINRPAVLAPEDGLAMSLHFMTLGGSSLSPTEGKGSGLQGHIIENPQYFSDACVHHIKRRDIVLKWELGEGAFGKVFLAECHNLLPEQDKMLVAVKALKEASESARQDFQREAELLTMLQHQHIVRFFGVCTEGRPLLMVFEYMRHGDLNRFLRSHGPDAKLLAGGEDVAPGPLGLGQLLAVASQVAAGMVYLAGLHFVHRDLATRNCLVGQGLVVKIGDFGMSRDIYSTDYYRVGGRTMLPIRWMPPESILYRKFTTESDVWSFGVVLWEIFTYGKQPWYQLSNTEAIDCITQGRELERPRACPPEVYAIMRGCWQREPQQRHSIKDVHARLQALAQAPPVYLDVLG

SCID mice = assay: Hyperglycemia and hyperinsulinemia in mice; assay type: in vivo, mouse; conditions: oral 10, 20, 40, 80 mg/kg
IR = IR (Homo sapiens, UniProt P06213); assay: Kinase inhibition profiling at 100 nmol/L; assay type: biochemical; conditions: read-out: Inhibition at 100 nmol/L
Sequence of IR (P06213 28-1382): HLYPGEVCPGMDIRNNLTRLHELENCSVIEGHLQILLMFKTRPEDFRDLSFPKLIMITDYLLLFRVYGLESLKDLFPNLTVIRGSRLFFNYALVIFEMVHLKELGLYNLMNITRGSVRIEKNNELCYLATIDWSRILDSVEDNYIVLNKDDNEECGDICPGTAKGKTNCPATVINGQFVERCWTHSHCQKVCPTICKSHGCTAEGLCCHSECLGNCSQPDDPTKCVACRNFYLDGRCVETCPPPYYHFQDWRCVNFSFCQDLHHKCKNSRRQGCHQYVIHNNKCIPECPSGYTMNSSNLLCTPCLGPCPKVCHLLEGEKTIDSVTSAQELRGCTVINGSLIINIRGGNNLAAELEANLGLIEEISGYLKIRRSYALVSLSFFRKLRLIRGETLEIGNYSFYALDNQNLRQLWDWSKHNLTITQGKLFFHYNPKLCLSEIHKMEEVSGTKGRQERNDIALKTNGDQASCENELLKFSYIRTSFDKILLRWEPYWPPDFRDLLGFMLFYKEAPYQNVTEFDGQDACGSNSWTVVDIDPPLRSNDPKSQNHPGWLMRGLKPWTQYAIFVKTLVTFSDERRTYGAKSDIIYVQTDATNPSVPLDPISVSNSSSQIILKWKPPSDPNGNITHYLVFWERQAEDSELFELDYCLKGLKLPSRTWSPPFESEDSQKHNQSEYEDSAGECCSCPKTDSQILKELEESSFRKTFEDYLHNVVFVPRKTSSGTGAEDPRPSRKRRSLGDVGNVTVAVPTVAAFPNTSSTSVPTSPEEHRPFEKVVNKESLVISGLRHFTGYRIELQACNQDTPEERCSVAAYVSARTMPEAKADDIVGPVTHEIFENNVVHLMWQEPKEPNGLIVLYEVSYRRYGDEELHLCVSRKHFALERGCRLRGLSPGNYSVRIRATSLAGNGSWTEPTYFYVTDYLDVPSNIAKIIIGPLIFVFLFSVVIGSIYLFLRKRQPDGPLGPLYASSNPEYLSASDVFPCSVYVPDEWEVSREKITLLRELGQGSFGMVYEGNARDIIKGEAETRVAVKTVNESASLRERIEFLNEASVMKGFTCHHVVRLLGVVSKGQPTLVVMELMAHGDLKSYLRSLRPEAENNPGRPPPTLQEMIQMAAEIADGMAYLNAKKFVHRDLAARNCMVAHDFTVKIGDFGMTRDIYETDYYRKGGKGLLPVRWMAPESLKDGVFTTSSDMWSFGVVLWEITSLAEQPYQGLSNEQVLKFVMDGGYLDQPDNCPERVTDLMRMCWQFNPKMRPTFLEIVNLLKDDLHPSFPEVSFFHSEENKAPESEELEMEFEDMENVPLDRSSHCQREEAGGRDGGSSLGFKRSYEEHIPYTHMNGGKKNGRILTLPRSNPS

EGFR = EGFR (Homo sapiens, UniProt P00533); assay: Kinase inhibition profiling at 100 nmol/L; assay type: biochemical; conditions: read-out: Inhibition at 100 nmol/L
[8] = Plasma protein binding, equilibrium dialysis; assay type: in vitro ADME; conditions: human, pH 7.2
[9] = tested on: patients with advanced solid tumors; assay: Phase I first-in-human study: safety, tolerability, DLT, MTD; assay type: in vivo
How it was run: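 Open-label 3+3 dose-escalation/de-escalation; oral once-daily dosing under overnight fasting for 28 days, 1-week observation, then continuous; AEs graded by CTCAE v3.0 with attribution; DLTs included grade 3 fasting hyperglycemia, grade 3 non-fasting hyperglycemia >4 h, grade 4 hyperglycemia, grade ≥2 cardiac toxicity, other grade ≥3 non-hematologic events, grade 4 neutropenia >7 days, grade 4 thrombocytopenia.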

[10] = patients, 37.5 and 50 mg, 1 and 2 h post‐dose

## Cc1ccsc1C(=O)Nc1cc(CN2CCN(C(=O)CO)CC2)ccc1/C=C/c1n[nH]c2ccccc12 [KW‐2450]
[1]
  Inhibitory activity against phosphorylation of Erk: without any inhibitory activity
IGF‐1R
  inhibition at 0.1 µM: 94.1%
[2]
  GI50: 0.011 to 0.019 µM
[3]
  Inhibition of phosphorylation of AKT downstream to IGF‐1R or IR: inhibited phosphorylation of AKT
[4]
  inhibition at 0.1 µM: > 90%
[5]
  Hyperglycemia at pharmacologically active (lower) doses: hyperglycemia induced
[6]
  Protein bound: 98.5–99.0%
[7]; 37.5‐mg cohort
  Patients with insulin values above the upper limit of quantitation (300 μU/mL): five
[7]; 50‐mg cohort
  Patients with insulin values above the upper limit of quantitation (300 μU/mL): three
[7]; [10]
  Fasting glucose: Elevations in fasting glucose
  Fasting insulin: Elevations
TrkA; TrkA, 100 nmol/L
  Inhibition at 100 nmol/L: 101.1%
TrkA; read-out: Inhibition at 100 nmol/L, TrkA, 100 nmol/L
  inhibition at 0.1 µM: > 90%
SCID mice
  Plasma glucose level: elevated levels
  Plasma insulin level: elevated levels
IR
  inhibition at 0.1 µM: 95.6%
EGFR
  inhibition at 0.1 µM: 2.5%
[8]
  fraction unbound at 6 h: 0.009 to 0.016
[9]; 37.5 mg/day (n = 7)
  Anorexia, treatment‐related, Grade 1–2: 2 (28.6) No. of patients (%)
  Anorexia, treatment‐related, Grade 3: 0 (0.0) No. of patients (%)
  Constipation, treatment‐related, Grade 1–2: 1 (14.3) No. of patients (%)
  Constipation, treatment‐related, Grade 3: 0 (0.0) No. of patients (%)
  Decreased appetite, treatment‐related, Grade 1–2: 0 (0.0) No. of patients (%)
  Decreased appetite, treatment‐related, Grade 3: 0 (0.0) No. of patients (%)
  Diarrhea, treatment‐related, Grade 1–2: 0 (0.0) No. of patients (%)
  Diarrhea, treatment‐related, Grade 3: 0 (0.0) No. of patients (%)
  Dizziness, treatment‐related, Grade 1–2: 1 (14.3) No. of patients (%)
  Dizziness, treatment‐related, Grade 3: 0 (0.0) No. of patients (%)
  Fatigue, treatment‐related, Grade 1–2: 4 (57.1) No. of patients (%)
  Fatigue, treatment‐related, Grade 3: 0 (0.0) No. of patients (%)
  Hyperglycemia, treatment‐related, Grade 1–2: 1 (14.3) No. of patients (%)
  Hyperglycemia, treatment‐related, Grade 3: 0 (0.0) No. of patients (%)
  Mucosal inflammation, treatment‐related, Grade 1–2: 1 (14.3) No. of patients (%)
  Mucosal inflammation, treatment‐related, Grade 3: 0 (0.0) No. of patients (%)
  Nausea, treatment‐related, Grade 1–2: 2 (28.6) No. of patients (%)
  Nausea, treatment‐related, Grade 3: 0 (0.0) No. of patients (%)
  Pain, treatment‐related, Grade 1–2: 0 (0.0) No. of patients (%)
  Pain, treatment‐related, Grade 3: 0 (0.0) No. of patients (%)
  Rash, treatment‐related, Grade 1–2: 1 (14.3) No. of patients (%)
  Rash, treatment‐related, Grade 3: 1 (14.3) No. of patients (%)
  Vomiting, treatment‐related, Grade 1–2: 1 (14.3) No. of patients (%)
  Vomiting, treatment‐related, Grade 3: 0 (0.0) No. of patients (%)
[9]; 37.5 mg/day, one of seven patients, grade 3 rash
  Patients with dose‐limiting toxicity: 14.3%
[9]; 50 mg/day (n = 6)
  Anorexia, treatment‐related, Grade 1–2: 0 (0.0) No. of patients (%)
  Anorexia, treatment‐related, Grade 3: 0 (0.0) No. of patients (%)
  Constipation, treatment‐related, Grade 1–2: 1 (16.7) No. of patients (%)
  Constipation, treatment‐related, Grade 3: 0 (0.0) No. of patients (%)
  Decreased appetite, treatment‐related, Grade 1–2: 3 (50.0) No. of patients (%)
  Decreased appetite, treatment‐related, Grade 3: 0 (0.0) No. of patients (%)
